Measurements: ChEMBL document CHEMBL1152138, “Clubbed [1,2,3] triazoles by fluorine benzimidazole: a novel approach to H37Rv inhibitors as a potential treatment for tuberculosis” (Bioorg Med Chem Lett, 2008)
≈ marks a conversion by molar mass, not a printed value. Where “and” joins values, the source holds several entries; their conditions need not be identical. Identical values can stand only once.

How the values were obtained:
[1] = test system: Salmonella typhi; assay: Antimicrobial activity against Salmonella typhosa after 24 hrs by well diffusion method; assay type: functional
In short: (§1)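 Well diffusion on nutrient agar. 10 mm wells cut with a sterile cork borer. Plates swab-inoculated from a 24 h bacterial subculture in nutrient broth. Compounds dissolved in chloroform and added to wells at 50 and 100 µM. Gentamycin used as standard. % inhibition derived from inhibition zone diameter.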

[2] = test system: Mycobacterium tuberculosis; assay: Antitubercular activity against Mycobacterium tuberculosis H37Rv ATCC 27294 by microplate alamar blue assay; assay type: functional
In short: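 Compounds active in the primary screen were retested at lower concentrations against H37Rv by Microplate Alamar Blue Assay. MIC taken as the lowest concentration giving a 95% reduction in fluorescence relative to controls. Rifampin used as reference.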

[3] = test system: Staphylococcus aureus; assay: Antimicrobial activity against Staphylococcus aureus after 24 hrs by well diffusion method; assay type: functional; in short: as §1
[4] = Cytotoxicity against african green monkey Vero C1008 cells at 6.25 to 50 ug/mL by neutral-red uptake assay; assay type: cell-based; conditions: chlorocebus sabaeus
In short: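 Vero C-1008 cells exposed to compounds at 6.25–50 µg/mL. Cytotoxicity read out by neutral red uptake.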

[5] = test system: Escherichia coli; assay: Antimicrobial activity against Escherichia coli after 24 hrs by well diffusion method; assay type: functional; in short: as §1
[6] = test system: Pseudomonas aeruginosa; assay: Antimicrobial activity against Pseudomonas aeruginosa after 24 hrs by well diffusion method; assay type: functional; in short: as §1
[7] = test system: Mycobacterium tuberculosis; assay: Antitubercular activity against Mycobacterium tuberculosis H37Rv ATCC 27294 at 6.25 ug/mL by microplate alamar blue assay; assay type: functional; conditions: read-out: GI
In short: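 Primary screen against M. tuberculosis H37Rv (ATCC 27294) at a single concentration of 6.25 µg/mL. Broth microdilution Microplate Alamar Blue Assay in BACTEC 12B medium. Fluorescent compounds were instead run in the BACTEC 460 radiometric system. Percent growth inhibition reported; >95% counted as active. Rifampin used as reference.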

Compound | inhibition zone (IZ) ([1]; Salmonella enterica subsp. enterica serovar Typhi) | inhibition zone (IZ) [1] | MIC [2] | inhibition zone (IZ) [3] | Activity [4] | inhibition zone (IZ) [5] | inhibition zone (IZ) [6] | inhibition of growth at 6.25 µg/mL [7]
GENTAMICIN | 30 mm | – | – | – | – | – | – | –
Fc1cccc(-c2nc3ccccc3n2Cc2cn(-c3ccc(C(F)(F)F)cc3)nn2)c1 | – | 18 mm | > 6.25 µg/mL | 18 mm | Non-toxic | 21 mm | 13 mm | –
Fc1cccc(-c2nc3ccccc3n2Cc2cn(-c3ccc(F)c(F)c3)nn2)c1 | – | 29 mm | 0.34 µM and > 6.25 µg/mL | 32 mm | Non-toxic | 30 mm | 31 mm | 96%
Fc1cccc(-c2nc3ccccc3n2Cc2cn(-c3ccccc3)nn2)c1 | – | 18 mm | > 6.25 µg/mL | 26 mm | Non-toxic | 17 mm | 28 mm | –
CO[C@H]1/C=C/O[C@@]2(C)Oc3c(C)c(O)c4c(O)c(c(/C=N/N5CCN(C)CC5)c(O)c4c3C2=O)NC(=O)/C(C)=C\C=C\[C@H](C)[C@H](O)[C@@H](C)[C@@H](O)[C@@H](C)[C@H](OC(C)=O)[C@@H]1C [RIFAMPIN] | – | – | 0.015 µg/mL (≈ 0.0182 µM) | – | – | – | – | –
Cc1ccc(-n2cc(Cn3c(-c4cccc(F)c4)nc4ccccc43)nn2)cc1 | – | 17 mm | > 12.5 µg/mL | 18 mm | Non-toxic | 19 mm | 20 mm | –
COc1ccccc1-n1cc(Cn2c(-c3cccc(F)c3)nc3ccccc32)nn1 | – | 23 mm | > 6.25 µg/mL | 21 mm | Non-toxic | 19 mm | 24 mm | –
Cc1ccccc1-n1cc(Cn2c(-c3cccc(F)c3)nc3ccccc32)nn1 | – | 17 mm | > 12.5 µg/mL | 16 mm | Non-toxic | 14 mm | 19 mm | –
Fc1cccc(-c2nc3ccccc3n2Cc2cn(-c3ccc(F)c(F)c3F)nn2)c1 | – | 30 mm | > 6.25 µg/mL | 31 mm | Non-toxic | 29 mm | 33 mm | –
Cc1ccc(-n2cc(Cn3c(-c4cccc(F)c4)nc4ccccc43)nn2)c(F)c1 | – | 18 mm | 3.13 µM and > 6.25 µg/mL | 18 mm | Non-toxic | 21 mm | 13 mm | 96%
Fc1ccc(-n2cc(Cn3c(-c4cccc(F)c4)nc4ccccc43)nn2)cc1 | – | 19 mm | 0.58 µM and > 6.25 µg/mL | 26 mm | Non-toxic | 20 mm | 19 mm | 96%
COc1ccc(-n2cc(Cn3c(-c4cccc(F)c4)nc4ccccc43)nn2)cc1 | – | 21 mm | 6.25 µM and > 6.25 µg/mL | 20 mm | Non-toxic | 18 mm | 26 mm | 96%
Fc1cccc(-c2nc3ccccc3n2Cc2cn(-c3ccc(F)cc3F)nn2)c1 | – | 31 mm | 0.32 µM and > 6.25 µg/mL | 33 mm | Non-toxic | 32 mm | 34 mm | 96%
